Screening results: PubChem, Johns Hopkins Ion Channel Center
TRPC4 inh: inhibitors of mouse TRPC4 channel, primary screen, Fluo4 calcium, HEK293 TRPC4beta/mu-opioid cells | AID 2247, 2010 | DAMGO-evoked Fluo4 calcium flux; stronger effect = lower value | B-score at 10 µM | actives 0.39% (n = 300,000);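 active = B-score over 3 SD under the library average, no early fluorescence shift, positive overall ratio signal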
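Assay system – HEK293 line stably carrying TRPC4beta and mu-opioid receptor · Doses – single dose · Detection – Fluo4 calcium-dye fluorescence, kinetic read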
TRPC6 inhibitor: mouse TRPC6 channel inhibitors, primary screen, cell-based, HEK293, membrane potential dye; ACh-evoked depolarization; stronger effect = lower value; B-score at 10 µM; Short transient receptor potential channel 6 (Mus musculus), Q61143; actives 1.1% (n = 310,000); AID 2553, 2010;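 active = B-score under library mean minus 3 SD, initial fluorescence not abnormally high, positive integrated signal ratio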;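 also: B-score derived from integrated fluorescence ratio over the kinetic read; more negative B-score means stronger inhibition of depolarization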
Target sequence (Q61143 whole entry, looked up): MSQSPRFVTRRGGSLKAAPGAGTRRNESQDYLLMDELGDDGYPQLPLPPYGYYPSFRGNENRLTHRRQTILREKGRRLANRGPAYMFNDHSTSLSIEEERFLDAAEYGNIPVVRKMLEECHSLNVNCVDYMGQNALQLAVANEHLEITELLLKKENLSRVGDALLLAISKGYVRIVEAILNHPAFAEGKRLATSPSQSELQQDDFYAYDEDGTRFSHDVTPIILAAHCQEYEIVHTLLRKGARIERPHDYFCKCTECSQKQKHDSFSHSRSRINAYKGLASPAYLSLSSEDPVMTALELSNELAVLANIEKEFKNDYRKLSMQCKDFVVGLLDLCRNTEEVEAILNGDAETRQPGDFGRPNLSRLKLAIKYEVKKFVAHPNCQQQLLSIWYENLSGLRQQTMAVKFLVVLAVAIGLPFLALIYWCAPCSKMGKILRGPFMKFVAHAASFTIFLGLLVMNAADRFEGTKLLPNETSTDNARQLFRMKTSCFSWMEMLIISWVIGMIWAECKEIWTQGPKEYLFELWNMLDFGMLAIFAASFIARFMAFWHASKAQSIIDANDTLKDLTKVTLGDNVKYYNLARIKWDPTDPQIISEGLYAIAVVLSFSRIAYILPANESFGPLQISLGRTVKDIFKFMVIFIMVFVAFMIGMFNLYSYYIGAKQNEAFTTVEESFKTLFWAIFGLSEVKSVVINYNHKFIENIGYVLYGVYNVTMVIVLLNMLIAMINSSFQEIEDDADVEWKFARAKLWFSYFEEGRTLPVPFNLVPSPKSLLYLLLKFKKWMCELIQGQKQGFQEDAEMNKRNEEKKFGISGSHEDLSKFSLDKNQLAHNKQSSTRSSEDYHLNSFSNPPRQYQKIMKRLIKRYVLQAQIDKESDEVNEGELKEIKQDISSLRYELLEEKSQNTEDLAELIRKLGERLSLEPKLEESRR
TRPC4 potent: positive allosteric modulators of TRPC4, primary screen, cell-based, mouse TRPC4beta, HEK293 mu-opioid, Fluo-4 calcium; AID 2227, 2009; Short transient receptor potential channel 4 (Mus musculus), Q9QUQ5; DAMGO EC20, Fluo-4 Ca2+ flux; stronger effect = higher value; actives 0.42% (n = 310,000); B-score at 10 µM;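 active = B-score of calcium response area above 5 SD of library B-scores, with initial fluorescence ratio within 5 SD of library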
TRPC6 activator: mouse TRPC6 channel activators, primary screen, cell-based, HEK293, membrane potential dye; Short transient receptor potential channel 6 (Mus musculus), Q61143; AID 2550, 2010; HEK293-TRPC6 membrane potential dye fluorescence; stronger effect = higher value; B-score at 10 µM; actives 0.13% (n = 310,000);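 active = B-score of the integrated fluorescence ratio above library mean plus 3 SD, and starting fluorescence ratio within library mean plus 5 SD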;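 also: higher score means more depolarization so channel activation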
TRPC4 agonist: activators of mouse TRPC4 channel, primary screen, Fluo4 calcium, HEK293 TRPC4beta/mu-opioid cells. AID 2237, 2010. Short transient receptor potential channel 4 (Mus musculus), Q9QUQ5. Fluo4 calcium fluorescence; stronger effect = higher value. actives 0.49% (n = 310,000). B-score at 10 µM;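 active = B-score above 5 SD of library B-scores, and initial fluorescence ratio not above library mean plus 5 SD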;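 also: positive B-score marks a calcium rise read as TRPC4 activation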
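Material: TRPC4beta and mu-opioid receptor HEK293 stable cells | Incubation: 45 min room-temperature Fluo4 loading, 110 s read | Detection: Kinetic Fluo4 calcium fluorescence | Measure: Integrated baseline-normalised fluorescence ratio, converted to per-well B score | Benchmarks: Low control buffer alone, high control maximal DAMGO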
Hits are given with their value; - = inactive. An excerpt weighted towards active compounds, which were near 2.3% of everything screened.

SMILES	TRPC4 inh	TRPC6 inhibitor	TRPC4 potent	TRPC6 activator	TRPC4 agonist
COCc1ccc(CN2CCCC(CCC(=O)NCc3cccc(OC)c3)C2)o1 (stereo unspecified)	-	-	-	-	-
CC(=O)N1CCCc2cc(S(=O)(=O)N3CCN(C4CCCCC4)CC3)ccc21	-	-	-	-	57
Cc1ccc(C(C)C)c(OCCCCN2CCNCC2)c1	-	-	18	-	-
Cc1cc(N2CCCCCC2)nc2ccc(F)cc12	-6	-	-	-	-
Nc1c2c(nc3c1CCCC3)CCCC2 (tested in a mixture with another compound)	-6	-	-	-	-
O=S(=O)(Nc1cc2nc3ccccc3nc2n1Cc1ccccc1)c1ccc(Cl)cc1	-	-	-	25.7	-
COC(=O)c1[nH]c2cc(OC)ccc2c1NC(=O)CCN1CCSCC1	-	-	-	-	-
O=c1oc2ccccc2c2c1ncn2CCN1CCOCC1	-	-	-	-	-
CCCCCCCCCCCCCCCC(=O)OC[C@H](COP(=O)([O-])OCC[N+](C)(C)C)OC(=O)CCCCCCCCCCCCCCC	-	-	-	-	-
CCc1nnc(NC(=O)C2=CCN(S(=O)(=O)c3ccc(F)cc3)CC2)s1	-	-	-	-	-
CCCCNc1nc(=S)[nH]c2cc(OC)c(OC)cc12	-8	-	-	-	-
NC(=Nc1ccccc1)Nc1ccccc1	-	-	-	-	134
O=C(NCCN1CCCCC1)c1cc(Cl)ccc1Cl	-	-	-	-	-
CCCCOc1ccccc1NC(=O)CC1SC(=NCC)N(CC)C1=O (stereo unspecified)	-	-	-	-	-
CC(C)(C)c1ccc(C(=O)N2CCC(=O)N(C(COCc3ccccc3)Cc3ccccc3)CC2)cc1 (stereo unspecified)	-	-	-	-	50
COc1ccc(CC(=O)NCC(c2ccc(OC)cc2)N(C)C)cc1 (stereo unspecified)	-	-	-	-	216
C#CCSc1nnc(-c2cc3c(C(F)(F)F)nn(C)c3s2)n1C	-	-	-	-	-
CCSc1nc(N)c2c3c(sc2n1)CN(C)CC3	-	-5.3	-	-	-
Clc1ccc(OCCn2ccnc2)c(Cl)c1	-	-	14	-	-
CCN(CC)CC#CCC(O)(c1ccccc1)c1ccccc1	-	-	-	-	-
COCCNC(=O)C(=O)NCC(c1ccc2c(c1)OCO2)N1CCN(c2ccc(F)cc2)CC1 (stereo unspecified)	-	-	-	-	-
O=C(Cc1cccs1)NNC(=S)NC(=O)c1ccc(F)c(F)c1	-	-	-	-	60
COc1ccccc1N1CCN(C(c2cccs2)C(C)NC(=O)c2cccnc2)CC1 (stereo unspecified)	-	-	-	-	-
CN1C=CC=C/C1=C1\SC(=S)N(c2ccccc2)C1=O	-	-	-	-	-
CCN1CC2=C(OC(N)=C(C#N)C2c2cccs2)/C(=C/c2cccs2)C1 (stereo unspecified)	-	-	12	-	-
SMILES	TRPC4 inh	TRPC6 inhibitor	TRPC4 potent	TRPC6 activator	TRPC4 agonist
CCN(CC)S(=O)(=O)c1cccc(C(=O)N/N=C/c2ccc(N3CCOCC3)cc2)c1	-	-	-	-	-
N#C/C(N)=C(/C#N)N=Cc1cccc(Cl)c1	-	-	11	-	-
COc1ccc(Br)cc1CN1CCC(N2CCCC2)CC1	-	-	17	-	-
Cc1cccc(Cn2c(C(C)(C)C)cc3cccnc32)c1	-6	-	-	-	-
NC(=S)N/N=C/c1ccc(Br)o1	-	-	10	-	-
Cc1cc(N2CCOCC2)nc2ccc(NC(=O)CCC(=O)N3CCN(c4ccccc4)CC3)cc12	-	-	-	-	-
Nc1c2c(nc3ccc(Br)cc13)N(Cc1ccccc1)CC2	-	-	-	-	-
Cc1ccccc1N(C(=O)c1snc(C(N)=O)c1N)C(C(=O)NC1CCCC1)c1ccco1 (stereo unspecified)	-8	-	-	-	-
